The nature of data set [1]: Drug uptake in CHOK1 cells by HPLC coupled with radiodetection analysis in presence of KH and Hanks' balanced salt solution. It is filed as ADME, cell-based, Cricetulus griseus. The note with it: chinese hamster, cho-k1.
A short description of data set [2]: AUC(0 to 5 hrs) in juvenile fasted Sprague-Dawley rat at 30 mg/kg, po administered as water solution by HPLC-tandem mass spectrometry. More on the design: time < 5 hr, dose 30 mg/kg, route oral. The format is ADME, organism-based. The note with it: plasma. The gist of the method: (§1)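 7-day-old Sprague-Dawley pups (9.7-18.9 g, both sexes), 15 per group. Given 30 mg/kg by oral gavage (10 ml/kg); breast-fed pups stayed with dams, fasted pups were removed 8 h before dosing. Blood taken by cardiac puncture under isoflurane at 0.25, 0.5, 1, 2 and 5 h, n=3 per time point (composite design). Dichlorvos-treated plasma assayed by LC-MS/MS; AUC0-5h by noncompartmental analysis.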

A short description of data set [3]: Apparent oral clearance in healthy human at 150 mg, po administered as single dose by HPLC-tandem mass spectrometry under fasting conditions. It is filed as ADME, organism-based. The note with it: in vivo. The gist of the method:
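Open-label crossover in 18 healthy volunteers (9 male, 9 female, mean age 26). Each received marketed oseltamivir 150 mg orally, once fasted from midnight and once after a high-fat, high-calorie breakfast, with a 7-10 day washout. Plasma and urine collected over 0-72 h and analysed by HPLC-MS/MS. AUC and Cmax compared after log transformation.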

The nature of data set [4]: Cmax in juvenile fasted Sprague-Dawley rat at 30 mg/kg, po administered as solution in bovine milk by HPLC-tandem mass spectrometry. The format is ADME, organism-based. More on the design: dose 30 mg/kg, route oral. The conditions noted are these: in vivo. The gist of the method: as §1
Data set [5] is described as follows: Tmax in adult fed Sprague-Dawley rat at 30 mg/kg, po administered as water solution by HPLC-tandem mass spectrometry. The format is ADME, organism-based. More on the design: dose 30 mg/kg, route oral. The note with it: in vivo. The essentials:
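Cannulated adult male Sprague-Dawley rats with chow ad libitum, 3 per vehicle, were given oral 30 mg/kg (10 ml/kg). Plasma analysis was by HPLC-MS/MS, with Tmax taken graphically from concentration-time profiles.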

The nature of data set [6]: Cmax in juvenile fasted Sprague-Dawley rat at 30 mg/kg, po administered as 125 mM aqueous Gly-Sar solution by HPLC-tandem mass spectrometry. It is filed as ADME, organism-based. Also on record: dose 30 mg/kg, route oral. The note with it: in vivo. The essentials:
as §1

Data set [7] in a line: Tmax in adult fasted Sprague-Dawley rat at 30 mg/kg, po administered as water solution by HPLC-tandem mass spectrometry. The format is ADME, organism-based. Also on record: dose 30 mg/kg, route oral. The note with it: in vivo. The gist of the method:
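Male Sprague-Dawley rats (7–8 weeks, 243–283 g) had jugular-vein cannulas and 3 days' recovery. Fasting ran from 6 h predose through the 6 h study. Three rats per vehicle received 30 mg/kg oral (10 ml/kg). Blood was sampled 0.25–6 h into K2EDTA tubes with dichlorvos. Plasma was assayed by HPLC-MS/MS (0.1–500 µg/l). Tmax was read graphically (noncompartmental).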

A short description of data set [8]: Drug uptake in CHOK1 cells expressing human PEPT1 at 100 uM after 10 mins by HPLC coupled with radiodetection analysis in presence of PEPT1 inhibitor valacyclovir. The conditions noted are these: chinese hamster, cho-k1, 10 min. It is filed as ADME, cell-based, Cricetulus griseus. The gist of the method:
(§2)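 CHO-PEPT1 and parental CHO-K1 cells were washed in KH/MES buffer, then incubated 10 min at 37°C, pH 6, with 100 µM [14C]oseltamivir alone or with 20 mM of the inhibitor. The pH was readjusted after additions. Uptake was quenched with ice-cold PBS-BSA and cells were washed and lysed in 1% Triton X-100. Lysate radioactivity was normalized to BCA protein. Three experiments on separate days, triplicate wells.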

The nature of data set [9]: Drug uptake in CHOK1 cells at 100 uM after 10 mins by HPLC coupled with radiodetection analysis in presence of PEPT1 inhibitor Trp-Gly. It is filed as ADME, cell-based, Cricetulus griseus. The note with it: chinese hamster, cho-k1, 10 min. The essentials:
(§3)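 CHO-K1 cells held in KH buffer at pH 6. Incubated 10 min with [14C]oseltamivir at 100 μM, either with 20 mM Trp-Gly, valacyclovir or cefadroxil, or at 4°C (on ice) against 37°C. Quenched with ice-cold PBS-0.2% BSA, washed, lysed in 1% Triton X-100 at 60°C. Lysate counted by scintillation and normalised to BCA protein. Three experiments, each point in triplicate.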

Data set [10] can be described thus: Drug uptake in CHOK1 cells at 100 uM at pH 4 to 8 after 10 mins by HPLC coupled with radiodetection analysis. The conditions noted are these: chinese hamster, cho-k1, pH 4, 10 min. It is filed as ADME, cell-based, Cricetulus griseus. The essentials:
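[14C]oseltamivir at 100 μM incubated with CHO-K1 cells for 10 min at 37°C in KH buffer over pH 4-8, with pH readjusted after compound addition. Washed cells were lysed in Triton X-100, radioactivity counted and normalised to protein. Three independent experiments, each run in triplicate.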

Data set [11] in a line: Drug uptake in CHOK1 cells expressing human PEPT1 at 100 uM at pH 4 to 8 after 10 mins by HPLC coupled with radiodetection analysis. The conditions noted are these: chinese hamster, cho-k1, pH 4, 10 min. It is filed as ADME, cell-based, Cricetulus griseus. The gist of the method:
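pH series from 4 to 8: CHO-PEPT1 and CHO-K1 cells were exposed to 100 µM [14C]oseltamivir (or 2 µM [3H]Gly-Sar) in KH/MES buffer, with pH readjusted after substrate addition, for 10 min at 37°C. Then quench in ice-cold PBS-BSA, Triton X-100 lysis and scintillation counting normalized to protein. Three independent experiments.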

Data set [12] is described as follows: Drug uptake in CHOK1 cells at 100 uM after 10 mins by HPLC coupled with radiodetection analysis in presence of PEPT1 inhibitor cefadroxil. It is filed as ADME, cell-based, Cricetulus griseus. The conditions noted are these: chinese hamster, cho-k1, 10 min. The gist of the method: as §3
Data set [13] can be described thus: Drug uptake in CHOK1 cells expressing human PEPT1 at 100 uM after 10 mins by HPLC coupled with radiodetection analysis in presence of PEPT1 inhibitor cefadroxil. The conditions noted are these: chinese hamster, cho-k1, 10 min. The format is ADME, cell-based, Cricetulus griseus. The essentials:
as §2

Data set [14] in a line: Drug uptake in CHOK1 cells expressing human PEPT1 at 100 uM after 10 mins by HPLC coupled with radiodetection analysis in presence of PEPT1 inhibitor Trp-Gly. It is filed as ADME, cell-based, Cricetulus griseus. The note with it: chinese hamster, cho-k1, 10 min. The essentials: as §2
Data set [15] in a line: Drug uptake in CHOK1 cells expressing human PEPT1 at 100 uM at 4 degC after 10 mins by HPLC coupled with radiodetection analysis. The format is ADME, cell-based, Cricetulus griseus. The note with it: chinese hamster, cho-k1, 10 min. The gist of the method:
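100 µM [14C]oseltamivir was incubated with CHO-PEPT1 and CHO-K1 cells for 10 min in KH/MES buffer pH 6, on ice (4°C) or on a 37°C block. Uptake was stopped with ice-cold PBS-BSA, cells were washed and lysed in Triton X-100, and radioactivity was counted per mg protein (BCA). Three independent experiments.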

A short description of data set [16]: Drug uptake in CHOK1 cells at 100 uM at 4 degC after 10 mins by HPLC coupled with radiodetection analysis. It is filed as ADME, cell-based, Cricetulus griseus. The conditions noted are these: chinese hamster, cho-k1, 10 min. The gist of the method:
as §3

A short description of data set [17]: Drug uptake in CHOK1 cells at 100 uM after 10 mins by HPLC coupled with radiodetection analysis in presence of PEPT1 inhibitor valacyclovir. The format is ADME, cell-based, Cricetulus griseus. The conditions noted are these: chinese hamster, cho-k1, 10 min. The gist of the method:
as §3

Broadly, the AUC(0-t) is the area under the concentration-time curve up to a stated or last time point. One may read the CL/F as the apparent clearance, not corrected for the fraction that reaches the circulation. What is called Cmax is the highest concentration seen after dosing. In general, Tmax refers to the time at which the peak concentration occurs. As to `CCC(CC)O[C@@H]1C=C(C(=O)O)C[C@H](N)[C@H]1NC(C)=O` [OSELTAMIVIR CARBOXYLATE], in data set [1], the Drug uptake entry is recorded as “Active”. In data set [2], this compound displayed an AUC(0-t) at 5 h of 12100 ng·h/mL. For the same compound, in data set [3], the CL/F stood at 371 mL/min. In addition, the peak concentration (Cmax) in data set [4] came out at 2460 ng/mL; in data set [6], 2710 ng/mL. Further, the Tmax in data set [5] stood at 45 min; in data set [7], 64.8 min.

With `CCOC(=O)C1=C[C@@H](OC(CC)CC)[C@H](NC(C)=O)[C@@H](N)C1` [OSELTAMIVIR], the Drug uptake entry in data set [8] is reported as “Not Active”; in data set [9], “Not Active”; in data set [1] it was “Active”; in [10], “Active”; in [11], “Active”; in data set [12], “Not Active”. In addition, the Drug uptake result in data set [13], in data set [14], in data set [15], in data set [16] and in data set [17] was “Not Active” in each case. The compound further came in with an exposure AUC(0-t) at 5 h in [2] of 29500 ng·h/mL. Further, the CL/F in data set [3] came out at 13000 mL/min. Besides, the figures for the Cmax in data set [4] and in [6] were 7990 ng/mL and 10400 ng/mL, respectively. Further, the Tmax in [5] stood at 24.6 min; in [7], 49.8 min.

Source of the values: ChEMBL document CHEMBL3526035, “Role of the intestinal peptide transporter PEPT1 in oseltamivir absorption: in vitro and in vivo studies” (Drug Metab Dispos, 2012).
